According to ChEMBL document CHEMBL1811853, “Design and evaluation of 3-aminopyrazolopyridinone kinase inhibitors inspired by the natural product indirubin” (Bioorg Med Chem, 2011):

Legend:
[1] = target: T1, Protein kinase C zeta type (Homo sapiens) (UniProt Q05513); test: Inhibition of PKCz at 30 uM by microfluidic mobility shift assay
T1 sequence (whole entry): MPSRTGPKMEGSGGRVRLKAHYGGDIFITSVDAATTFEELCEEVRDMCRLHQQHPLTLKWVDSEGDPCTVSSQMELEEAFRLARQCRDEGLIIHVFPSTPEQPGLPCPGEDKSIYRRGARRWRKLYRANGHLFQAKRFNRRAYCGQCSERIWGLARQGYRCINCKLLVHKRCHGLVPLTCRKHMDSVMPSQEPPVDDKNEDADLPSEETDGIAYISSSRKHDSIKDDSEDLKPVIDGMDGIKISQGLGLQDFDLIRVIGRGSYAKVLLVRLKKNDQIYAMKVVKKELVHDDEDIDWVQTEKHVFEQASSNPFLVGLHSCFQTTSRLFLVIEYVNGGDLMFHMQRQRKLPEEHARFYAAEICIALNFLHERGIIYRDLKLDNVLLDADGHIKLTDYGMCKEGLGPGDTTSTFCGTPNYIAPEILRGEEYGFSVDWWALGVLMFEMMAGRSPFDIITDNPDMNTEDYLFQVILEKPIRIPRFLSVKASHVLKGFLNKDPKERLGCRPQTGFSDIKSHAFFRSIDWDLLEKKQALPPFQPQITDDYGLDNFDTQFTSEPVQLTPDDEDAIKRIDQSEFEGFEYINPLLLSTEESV
Method in brief: (§1)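 Single-concentration screen, singlicate, 30 uM final (diluted from 1 mM DMSO solutions), fluorescently tagged peptide substrate appropriate to each kinase, ATP at apparent Km for each protein. Phosphorylated and unphosphorylated peptides separated electrophoretically; conversion is the phosphorylated peak area over the sum of both peaks. No-inhibitor and no-ATP controls; H89 reference on each plate.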

[2] = target: Tyrosine-protein kinase Fyn (Homo sapiens, UniProt P06241); test: Inhibition of FYN at 30 uM by microfluidic mobility shift assay; method in brief: as §1
[3] = target: Glycogen synthase kinase-3 beta (Homo sapiens) (UniProt P49841); test: Inhibition of GSK3B at 30 uM by microfluidic mobility shift assay; method in brief: as §1
[4] = target: Mitogen-activated protein kinase 3 (Homo sapiens) (UniProt P27361); test: Inhibition of ERK1 at 30 uM by microfluidic mobility shift assay; method in brief: as §1
[5] = target: Tyrosine-protein kinase ABL1 (Homo sapiens, UniProt P00519); test: Inhibition of ABL at 30 uM by microfluidic mobility shift assay; method in brief: as §1
[6] = target: RAC-alpha serine/threonine-protein kinase (Homo sapiens) (UniProt P31749); test: Inhibition of AKT1 at 30 uM by microfluidic mobility shift assay; method in brief: as §1
[7] = target: RAC-beta serine/threonine-protein kinase (Homo sapiens) (UniProt P31751); test: Inhibition of AKT2 at 30 uM by microfluidic mobility shift assay; method in brief: as §1
[8] = target: T2, Aurora kinase A (Homo sapiens) (UniProt O14965); test: Inhibition of AurA at 30 uM by microfluidic mobility shift assay; method in brief: as §1
T2 sequence (whole entry): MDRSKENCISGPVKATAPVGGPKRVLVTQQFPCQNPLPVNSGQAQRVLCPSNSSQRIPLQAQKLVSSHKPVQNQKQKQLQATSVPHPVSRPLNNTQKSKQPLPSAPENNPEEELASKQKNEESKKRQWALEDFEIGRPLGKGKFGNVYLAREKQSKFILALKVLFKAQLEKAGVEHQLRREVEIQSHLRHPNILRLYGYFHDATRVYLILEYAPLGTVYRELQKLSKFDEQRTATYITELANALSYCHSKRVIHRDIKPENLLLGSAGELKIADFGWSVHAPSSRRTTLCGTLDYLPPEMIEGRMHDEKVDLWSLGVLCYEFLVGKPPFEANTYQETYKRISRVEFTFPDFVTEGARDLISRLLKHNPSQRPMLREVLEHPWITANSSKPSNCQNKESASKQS

[9] = target: Ribosomal protein S6 kinase alpha-5 (Homo sapiens) (UniProt O75582); test: Inhibition of MSK1 at 30 uM by microfluidic mobility shift assay; method in brief: as §1
[10] = Inhibition of PKA at 30 uM by microfluidic mobility shift assay; method in brief: as §1
[11] = target: Mitogen-activated protein kinase 14 (Homo sapiens, UniProt Q16539); test: Inhibition of p38alpha at 30 uM by microfluidic mobility shift assay; method in brief: as §1
[12] = target: T3, Serine/threonine-protein kinase Chk1 (Homo sapiens) (UniProt O14757); test: Inhibition of CHK1 at 30 uM by microfluidic mobility shift assay; method in brief: as §1
T3 sequence (whole entry): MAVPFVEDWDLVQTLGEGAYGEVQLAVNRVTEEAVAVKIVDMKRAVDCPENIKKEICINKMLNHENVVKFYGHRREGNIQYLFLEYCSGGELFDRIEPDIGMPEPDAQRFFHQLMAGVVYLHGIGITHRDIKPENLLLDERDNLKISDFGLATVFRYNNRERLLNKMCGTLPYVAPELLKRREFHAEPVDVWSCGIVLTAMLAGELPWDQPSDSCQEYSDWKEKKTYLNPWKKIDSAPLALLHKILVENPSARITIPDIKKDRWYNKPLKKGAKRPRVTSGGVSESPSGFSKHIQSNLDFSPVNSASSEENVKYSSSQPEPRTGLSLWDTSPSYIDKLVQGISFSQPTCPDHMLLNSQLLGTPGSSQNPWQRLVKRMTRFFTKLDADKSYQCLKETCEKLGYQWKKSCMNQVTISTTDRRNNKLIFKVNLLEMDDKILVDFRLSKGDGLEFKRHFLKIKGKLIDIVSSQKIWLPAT

[13] = target: Serine/threonine-protein kinase Chk2 (Homo sapiens, UniProt O96017); test: Inhibition of CHK2 at 30 uM by microfluidic mobility shift assay; method in brief: as §1
Chain of Serine/threonine-protein kinase Chk2 (O96017 whole entry): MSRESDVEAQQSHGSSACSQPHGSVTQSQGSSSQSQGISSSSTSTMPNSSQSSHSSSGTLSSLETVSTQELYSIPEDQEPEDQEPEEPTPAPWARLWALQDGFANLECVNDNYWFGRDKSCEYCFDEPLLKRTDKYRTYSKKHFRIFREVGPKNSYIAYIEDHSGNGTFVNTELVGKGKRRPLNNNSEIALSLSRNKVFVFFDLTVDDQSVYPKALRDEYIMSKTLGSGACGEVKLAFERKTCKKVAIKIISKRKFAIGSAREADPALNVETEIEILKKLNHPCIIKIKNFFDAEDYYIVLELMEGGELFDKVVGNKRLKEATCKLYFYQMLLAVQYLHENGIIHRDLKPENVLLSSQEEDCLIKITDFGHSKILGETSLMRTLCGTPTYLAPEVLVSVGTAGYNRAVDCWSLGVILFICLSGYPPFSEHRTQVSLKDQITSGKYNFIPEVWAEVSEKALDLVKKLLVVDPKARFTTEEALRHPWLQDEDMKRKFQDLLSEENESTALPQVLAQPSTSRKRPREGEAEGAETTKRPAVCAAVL

Chain of RAC-alpha serine/threonine-protein kinase (Homo sapiens) (P31749 whole entry): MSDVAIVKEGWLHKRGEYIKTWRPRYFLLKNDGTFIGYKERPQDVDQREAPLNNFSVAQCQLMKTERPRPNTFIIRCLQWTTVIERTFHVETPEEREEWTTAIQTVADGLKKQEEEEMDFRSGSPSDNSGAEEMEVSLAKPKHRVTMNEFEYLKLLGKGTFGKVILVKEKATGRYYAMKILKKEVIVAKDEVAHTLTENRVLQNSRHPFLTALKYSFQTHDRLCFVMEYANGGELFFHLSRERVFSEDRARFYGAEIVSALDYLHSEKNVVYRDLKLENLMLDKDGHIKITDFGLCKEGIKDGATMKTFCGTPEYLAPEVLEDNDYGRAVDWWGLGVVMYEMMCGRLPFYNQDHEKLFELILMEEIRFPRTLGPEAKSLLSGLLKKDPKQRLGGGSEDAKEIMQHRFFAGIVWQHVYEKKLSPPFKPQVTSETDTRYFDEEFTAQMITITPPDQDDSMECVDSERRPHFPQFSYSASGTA
Chain of Tyrosine-protein kinase ABL1 (P00519 whole entry): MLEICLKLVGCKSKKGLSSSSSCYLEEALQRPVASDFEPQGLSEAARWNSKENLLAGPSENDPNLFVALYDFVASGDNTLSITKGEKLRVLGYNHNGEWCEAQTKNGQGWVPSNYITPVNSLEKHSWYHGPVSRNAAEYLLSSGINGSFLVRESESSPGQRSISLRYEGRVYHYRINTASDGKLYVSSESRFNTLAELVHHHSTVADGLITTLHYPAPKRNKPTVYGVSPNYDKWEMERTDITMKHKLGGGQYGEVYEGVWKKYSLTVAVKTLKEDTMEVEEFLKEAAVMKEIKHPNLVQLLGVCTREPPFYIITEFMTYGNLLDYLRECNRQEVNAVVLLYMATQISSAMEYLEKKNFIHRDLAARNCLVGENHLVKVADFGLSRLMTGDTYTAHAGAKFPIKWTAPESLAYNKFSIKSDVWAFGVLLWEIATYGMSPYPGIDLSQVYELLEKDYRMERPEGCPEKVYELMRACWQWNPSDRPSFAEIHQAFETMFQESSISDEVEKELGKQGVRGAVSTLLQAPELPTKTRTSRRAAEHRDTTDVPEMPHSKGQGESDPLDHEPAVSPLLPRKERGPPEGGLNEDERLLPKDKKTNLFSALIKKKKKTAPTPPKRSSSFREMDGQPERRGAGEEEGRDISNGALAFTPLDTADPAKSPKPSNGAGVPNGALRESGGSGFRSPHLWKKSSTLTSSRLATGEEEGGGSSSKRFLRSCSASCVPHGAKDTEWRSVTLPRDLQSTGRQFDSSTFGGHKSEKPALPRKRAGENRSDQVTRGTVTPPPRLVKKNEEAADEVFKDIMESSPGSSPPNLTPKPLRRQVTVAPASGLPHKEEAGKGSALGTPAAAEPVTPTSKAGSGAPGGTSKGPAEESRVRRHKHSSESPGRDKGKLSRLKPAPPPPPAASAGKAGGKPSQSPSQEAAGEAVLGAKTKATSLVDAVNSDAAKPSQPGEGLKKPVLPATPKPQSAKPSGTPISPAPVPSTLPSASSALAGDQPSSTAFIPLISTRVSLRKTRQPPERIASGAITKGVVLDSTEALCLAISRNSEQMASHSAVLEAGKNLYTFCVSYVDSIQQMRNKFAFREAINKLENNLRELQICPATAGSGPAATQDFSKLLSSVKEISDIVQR
Chain of Ribosomal protein S6 kinase alpha-5 (Homo sapiens) (O75582 whole entry, looked up): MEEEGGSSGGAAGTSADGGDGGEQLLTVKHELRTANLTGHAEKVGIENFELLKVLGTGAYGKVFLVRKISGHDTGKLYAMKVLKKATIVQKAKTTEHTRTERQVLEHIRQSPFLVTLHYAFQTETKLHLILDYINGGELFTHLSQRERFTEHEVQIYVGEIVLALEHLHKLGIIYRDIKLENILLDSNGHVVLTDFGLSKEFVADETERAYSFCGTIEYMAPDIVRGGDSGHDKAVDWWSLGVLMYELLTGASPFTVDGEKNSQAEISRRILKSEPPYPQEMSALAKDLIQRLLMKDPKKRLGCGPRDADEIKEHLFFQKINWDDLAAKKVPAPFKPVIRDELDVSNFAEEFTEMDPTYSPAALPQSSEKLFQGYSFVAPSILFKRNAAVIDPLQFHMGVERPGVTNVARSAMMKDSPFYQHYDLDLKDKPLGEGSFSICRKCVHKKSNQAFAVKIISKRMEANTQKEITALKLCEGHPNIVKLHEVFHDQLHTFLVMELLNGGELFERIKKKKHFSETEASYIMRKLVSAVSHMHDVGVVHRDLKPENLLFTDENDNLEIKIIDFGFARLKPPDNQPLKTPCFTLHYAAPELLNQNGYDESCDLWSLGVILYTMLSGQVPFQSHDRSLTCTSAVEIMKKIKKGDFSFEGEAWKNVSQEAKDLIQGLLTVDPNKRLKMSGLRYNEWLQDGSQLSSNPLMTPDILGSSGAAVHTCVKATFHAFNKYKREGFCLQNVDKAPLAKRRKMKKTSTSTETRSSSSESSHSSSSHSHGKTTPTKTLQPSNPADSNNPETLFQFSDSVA
Chain of RAC-beta serine/threonine-protein kinase (Homo sapiens) (P31751 whole entry): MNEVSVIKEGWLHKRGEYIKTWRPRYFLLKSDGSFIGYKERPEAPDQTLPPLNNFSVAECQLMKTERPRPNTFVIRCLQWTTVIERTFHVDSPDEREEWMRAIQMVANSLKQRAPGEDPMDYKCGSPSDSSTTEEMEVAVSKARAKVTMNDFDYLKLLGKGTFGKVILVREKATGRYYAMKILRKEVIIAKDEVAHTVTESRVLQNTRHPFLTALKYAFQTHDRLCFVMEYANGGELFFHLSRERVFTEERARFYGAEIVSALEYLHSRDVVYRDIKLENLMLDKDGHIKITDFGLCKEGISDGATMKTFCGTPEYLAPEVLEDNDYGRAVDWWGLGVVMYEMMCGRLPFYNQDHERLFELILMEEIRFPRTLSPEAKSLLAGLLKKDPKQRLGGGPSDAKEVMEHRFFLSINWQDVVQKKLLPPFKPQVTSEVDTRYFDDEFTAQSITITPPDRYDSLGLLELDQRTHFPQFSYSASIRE
Chain of Glycogen synthase kinase-3 beta (Homo sapiens) (P49841 whole entry, looked up): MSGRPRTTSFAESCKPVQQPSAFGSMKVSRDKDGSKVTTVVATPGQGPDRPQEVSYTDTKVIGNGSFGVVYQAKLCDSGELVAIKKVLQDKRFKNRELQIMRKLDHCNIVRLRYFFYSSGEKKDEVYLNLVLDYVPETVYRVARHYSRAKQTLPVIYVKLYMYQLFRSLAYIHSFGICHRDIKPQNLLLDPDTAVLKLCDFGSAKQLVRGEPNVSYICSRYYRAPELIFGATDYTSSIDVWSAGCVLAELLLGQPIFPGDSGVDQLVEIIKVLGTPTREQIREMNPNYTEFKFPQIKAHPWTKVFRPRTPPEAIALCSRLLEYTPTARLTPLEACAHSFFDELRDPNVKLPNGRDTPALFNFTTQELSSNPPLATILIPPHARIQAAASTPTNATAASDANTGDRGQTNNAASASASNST
Chain of Mitogen-activated protein kinase 14 (Q16539 whole entry): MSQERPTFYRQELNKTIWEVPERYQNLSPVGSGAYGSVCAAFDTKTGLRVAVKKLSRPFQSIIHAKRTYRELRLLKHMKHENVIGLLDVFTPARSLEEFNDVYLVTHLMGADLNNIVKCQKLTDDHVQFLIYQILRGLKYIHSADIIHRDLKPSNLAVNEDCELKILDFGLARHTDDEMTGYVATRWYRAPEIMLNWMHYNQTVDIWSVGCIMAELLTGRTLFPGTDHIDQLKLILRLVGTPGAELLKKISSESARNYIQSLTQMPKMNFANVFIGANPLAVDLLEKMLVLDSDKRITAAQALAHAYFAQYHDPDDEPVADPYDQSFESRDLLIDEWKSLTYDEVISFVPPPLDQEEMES
Chain of Mitogen-activated protein kinase 3 (Homo sapiens) (P27361 whole entry): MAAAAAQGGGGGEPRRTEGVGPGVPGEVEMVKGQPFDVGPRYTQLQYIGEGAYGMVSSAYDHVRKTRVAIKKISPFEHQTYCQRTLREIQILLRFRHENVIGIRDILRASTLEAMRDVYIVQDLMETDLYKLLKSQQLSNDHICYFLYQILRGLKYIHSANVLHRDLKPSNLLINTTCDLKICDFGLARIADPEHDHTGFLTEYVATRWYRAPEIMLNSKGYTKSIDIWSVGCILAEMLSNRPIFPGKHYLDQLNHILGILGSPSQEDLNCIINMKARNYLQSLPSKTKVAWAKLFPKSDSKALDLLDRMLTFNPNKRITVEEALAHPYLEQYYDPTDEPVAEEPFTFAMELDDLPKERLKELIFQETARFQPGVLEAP

Row | SMILES | inhibition [1] [%] | inhibition [2] [%] | inhibition [3] [%] | inhibition [4] [%] | inhibition [5] [%] | inhibition [6] [%] | inhibition [7] [%] | inhibition [8] [%] | inhibition [9] [%] | inhibition [10] [%] | inhibition [11] [%] | inhibition [12] [%] | inhibition [13] [%]
1 | Nc1n[nH]c2cc(-c3cccnc3)[nH]c(=O)c12 | 1 | 24 | 71 | 19 | 37 | 7 | 8 | 42 | 36 | 35 | 3 | 9 | 27
2 | Nc1c2c(=O)[nH]c(-c3ccccn3)cc2nn1-c1ccccc1 | 3 | 96 | 11 | 4 | 95 | 4 | 8 | 30 | 4 | 0 | 32 | 7 | 3
3 | Cc1cc2[nH]nc(N)c2c(N2CCCCC2)n1 | 43 | 53 | 55 | 6 | 18 | 36 | 11 | 84 | 87 | 86 | 1 | 11 | 33
4 | Cc1cc2c(c(NC(=O)Nc3ccccc3)nn2C)c(=O)[nH]1 | 19 | 7 | 2 | 4 | 15 | 4 | 11 | 10 | 0 | -6 | 7 | 5 | 2
5 | COCCNc1nc(-c2ccccc2)cc2c1c(N)nn2C | 20 | 0 | 3 | 3 | -7 | 8 | -1 | 10 | 0 | -3 | 2 | 7 | 8
6 | CN1CCN(c2ccc(-c3cc4[nH]nc(N)c4c(=O)[nH]3)cc2)CC1 | 35 | 76 | 42 | 4 | 86 | 9 | 6 | 51 | 83 | 98 | 7 | 54 | 68
7 | Cc1cc2c(c(N)nn2C)c(N2CC[C@H](O)C2)n1 | 19 | 1 | -6 | 2 | -4 | 7 | 4 | 0 | 4 | 4 | 0 | 7 | -2
8 | Cc1cc2nc(N)nc(N)c2c(=O)[nH]1 | 8 | 11 | 36 | 9 | 19 | 5 | 0 | 10 | 6 | -1 | -1 | 15 | 16
9 | Cc1cc2[nH]nc(N)c2c(=O)[nH]1 | 10 | 2 | 18 | 4 | 12 | -3 | 8 | 23 | 56 | 57 | -7 | 7 | 27
10 | Nc1n[nH]c2cc(-c3ccc(N4CCOCC4)cc3)[nH]c(=O)c12 | -2 | 62 | 41 | 9 | 61 | -1 | 7 | 51 | 39 | 88 | 6 | 29 | 38
11 | COC(=O)CCc1c(C)[nH]c(=O)c2c(N)nn(C)c12 | 14 | 7 | 17 | 10 | 11 | 5 | 3 | 9 | 7 | 3 | -1 | 2 | -1
12 | Nc1n[nH]c2cc(-c3ccncc3)[nH]c(=O)c12 | 10 | 28 | 95 | 57 | 28 | 2 | 4 | 43 | 29 | 55 | 1 | 21 | 34
13 | Cc1cc2c(c(NS(C)(=O)=O)nn2C)c(=O)[nH]1 | 27 | 11 | 13 | 0 | -2 | 1 | 16 | -8 | 4 | -2 | 0 | 7 | -1
14 | COc1ccc(-c2cc3c(c(N)nn3C)c(=O)[nH]2)cc1 | -3 | 56 | 81 | 28 | 53 | 9 | -8 | 33 | 9 | 8 | 5 | 36 | 16
15 | COc1ccc(S(=O)(=O)Nc2nn(C)c3cc(C)[nH]c(=O)c23)c(OC)c1 | 21 | 3 | 0 | 4 | 3 | 10 | 6 | -9 | 3 | 3 | -4 | 0 | 6
16 | Cc1cc2c(c(N)nn2C)c(=O)[nH]1 | 0 | -8 | 1 | -2 | 0 | 11 | 4 | 4 | 4 | -3 | 6 | -8 | 3
